Tests used:
Assay type in all cases: functional
K562 = test: Cytotoxicity against human K562 cells after 48 hrs by SRB; settings: K562, 48 h; for TGI: read-out: pTGI
Summary of the method: (§1)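 Cells kept in RPMI 1640 with 10% FBS and 2 mM L-glutamine, plated at 5000 cells/well and incubated 24 h at 37 °C, 5% CO2. A time-zero plate was TCA-fixed at dosing. DMSO stocks were diluted in medium into four 10-fold concentrations, 10^-4 to 10^-7 M. Exposure lasted 48 h continuously, then cells were fixed in cold TCA, stained with 0.4% SRB and eluted with 10 mM Tris. A540 was read. GI50 = [(Ti−Tz)/(C−Tz)]×100 = 50; TGI from Ti = Tz.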

PC-3 = test: Cytotoxicity against human PC3 cells after 48 hrs by SRB; settings: PC-3, 48 h; for TGI: read-out: pTGI; summary of the method: as §1
MCF7 = test: Cytotoxicity against human MCF7 cells after 48 hrs by SRB; settings: MCF7, 48 h; for TGI: read-out: pTGI; summary of the method: as §1
HepG2 = test: Cytotoxicity against human HepG2 cells after 48 hrs by SRB; settings: HepG2, 48 h; for TGI: read-out: pTGI; summary of the method: as §1
KB = test: Cytotoxicity against human KB cells after 48 hrs by SRB; settings: for TGI: read-out: pTGI; summary of the method: as §1
[1] = Cytotoxicity against human Gurav cells after 48 hrs by SRB; settings: for TGI: read-out: pTGI; summary of the method: as §1
HOP-62 = test: Cytotoxicity against human HOP62 cells after 48 hrs by SRB; settings: HOP-62, 48 h; for TGI: read-out: pTGI; summary of the method: as §1

O=C1NC(=O)/C(=C\c2ccc(OCC(=O)N3C(=O)c4ccccc4S3(=O)=O)cc2)S1
2.69 µM: GI50 (K562)
37.2 µM: GI50 (MCF7)
> 100 µM: TGI (K562) | GI50 (PC-3) | TGI (PC-3) | TGI (MCF7) | GI50 (HepG2) | TGI (HepG2) | GI50 (KB) | TGI (KB) | TGI ([1]; Homo sapiens, Gurav, 48 h) | GI50 (HOP-62) | TGI (HOP-62)
31.6 µM: GI50 ([1]; Homo sapiens, Gurav, 48 h)

COc1cccc2c1C(=O)c1c(O)c3c(c(O)c1C2=O)C[C@@](O)(C(=O)CO)C[C@@H]3O[C@H]1C[C@H](N)[C@H](O)[C@H](C)O1 [DOXORUBICIN]
0.158 µM: GI50 ([1]; Homo sapiens, Gurav, 48 h)
> 100 µM: TGI (K562)
0.107 µM: GI50 [1]
< 0.1 µM: GI50 (HepG2) | GI50 (KB)
2.57 µM: GI50 (K562)

Cc1cnc(NC(=O)COc2ccc(/C=C3\SC(=O)NC3=O)cc2)s1
30.9 µM: GI50 (HOP-62)
2.24 µM: GI50 (K562)
> 100 µM: TGI (K562) | GI50 (MCF7) | TGI (MCF7) | GI50 (HepG2) | TGI (HepG2) | GI50 (KB) | TGI (KB) | TGI (HOP-62)

O=C(COc1ccc(/C=C2\SC(=O)NC2=O)cc1)Nc1ccccn1
2.29 µM: GI50 (HOP-62)
29.5 µM: GI50 (PC-3) | GI50 (MCF7)
> 100 µM: GI50 (K562) | TGI (K562) | TGI (PC-3) | TGI (MCF7) | GI50 (HepG2) | TGI (HepG2) | GI50 (KB) | TGI (KB) | GI50 ([1]; Homo sapiens, Gurav, 48 h) | TGI ([1]; Homo sapiens, Gurav, 48 h) | TGI (HOP-62)

O=C(COc1ccc(/C=C2\SC(=O)NC2=O)cc1)Nc1ncc([N+](=O)[O-])s1
> 100 µM: GI50 (K562) | TGI (K562) | GI50 (PC-3) | TGI (PC-3) | GI50 (MCF7) | TGI (MCF7) | GI50 (HepG2) | TGI (HepG2) | GI50 (KB) | TGI (KB) | GI50 ([1]; Homo sapiens, Gurav, 48 h) | TGI ([1]; Homo sapiens, Gurav, 48 h) | GI50 (HOP-62) | TGI (HOP-62)

O=C1NC(=O)/C(=C/c2ccc(OCC(=O)N3c4ccccc4Sc4ccccc43)cc2)S1
> 100 µM: GI50 (K562) | TGI (K562) | TGI (PC-3) | TGI (MCF7) | GI50 (HepG2) | TGI (HepG2) | GI50 (KB) | TGI (KB) | GI50 ([1]; Homo sapiens, Gurav, 48 h) | TGI ([1]; Homo sapiens, Gurav, 48 h)
29.5 µM: GI50 (PC-3) | GI50 (MCF7)

CCCCC1=NC2(CCCC2)C(=O)N1C(=O)COc1ccc(/C=C2/SC(=O)NC2=O)cc1
29.5 µM: GI50 (HOP-62)
28.2 µM: GI50 (MCF7)
> 100 µM: GI50 (K562) | TGI (K562) | GI50 (PC-3) | TGI (PC-3) | TGI (MCF7) | GI50 (HepG2) | TGI (HepG2) | GI50 (KB) | TGI (KB) | GI50 ([1]; Homo sapiens, Gurav, 48 h) | TGI ([1]; Homo sapiens, Gurav, 48 h) | TGI (HOP-62)

Cc1cc(NC(=O)COc2ccc(/C=C3\SC(=O)NC3=O)cc2)no1
2.75 µM: GI50 (K562)
> 100 µM: TGI (K562) | GI50 (PC-3) | TGI (PC-3) | TGI (MCF7) | GI50 (HepG2) | TGI (HepG2) | GI50 (KB) | TGI (KB) | TGI ([1]; Homo sapiens, Gurav, 48 h) | GI50 (HOP-62) | TGI (HOP-62)
39.8 µM: GI50 (MCF7)
38.9 µM: GI50 ([1]; Homo sapiens, Gurav, 48 h)

Cc1c(NC(=O)COc2ccc(/C=C3\SC(=O)NC3=O)cc2)c(=O)n(-c2ccccc2)n1C
> 100 µM: GI50 (K562) | TGI (K562) | GI50 (PC-3) | TGI (PC-3) | GI50 (MCF7) | TGI (MCF7) | GI50 (HepG2) | TGI (HepG2) | GI50 (KB) | TGI (KB) | GI50 ([1]; Homo sapiens, Gurav, 48 h) | TGI ([1]; Homo sapiens, Gurav, 48 h) | TGI (HOP-62)
0.186 µM: GI50 (HOP-62)

O=C(COc1ccc(/C=C2\SC(=O)NC2=O)cc1)Nc1cccc(C(F)(F)F)c1
2.51 µM: GI50 (PC-3)
> 100 µM: TGI (K562) | TGI (PC-3) | GI50 (HepG2) | TGI (HepG2) | TGI (KB) | GI50 (HOP-62) | TGI (HOP-62)
2.24 µM: GI50 (KB)
0.191 µM: GI50 (K562)

O=C(COc1ccc(/C=C2\SC(=O)NC2=O)cc1)Nc1nc2ccccc2s1
28.2 µM: GI50 (PC-3)
25.1 µM: GI50 (MCF7)
> 100 µM: GI50 (K562) | TGI (K562) | TGI (PC-3) | TGI (MCF7) | GI50 (HepG2) | TGI (HepG2) | GI50 (KB) | TGI (KB) | GI50 ([1]; Homo sapiens, Gurav, 48 h) | TGI ([1]; Homo sapiens, Gurav, 48 h)

— ChEMBL document CHEMBL1250473, “Synthesis and primary cytotoxicity evaluation of new 5-benzylidene-2,4-thiazolidinedione derivatives” (2010)
